Assay results collected from several papers.
Target: Serine/threonine-protein kinase Sgk1 (SGK1, Homo sapiens, UniProt O00141)

CCCOc1ccc(OC)c(F)c1C(=O)c1ccc(C(=O)N[C@@H]2CNC[C@H]2NC(=O)c2ccc3[nH]ncc3c2)cc1 — remaining activity (enzyme activity, inhibitor; 0.75 µM): 34%
CC/C(=N\NC(=O)C(C)Nc1ccccc1)c1ccc(O)c(C)c1O (stereo not drawn) — inhibition (enzyme activity, inhibitor; 0.1 µM): 44.6%
O=C(Nc1cnn(-c2csc(C(=O)NC3COC3)c2)c1)Nc1ccccc1Cl — remaining activity (enzyme activity, inhibitor; 5 µM): 93.7%
O=[N+]([O-])c1cccc2[nH]c(CNc3nc(N4CCOCC4)nc4c3ncn4-c3ccsc3)nc12 — binding vs control (binding, competition with immobilised ligand; 10 µM): 57%
CO[C@@H](C)c1c(Nc2ccc([C@@H](N(C)C(=O)C3CCS(=O)(=O)CC3)C(F)(F)F)cc2)cnc2cc(Cl)nn12 — remaining binding (cell-free assay, competition with immobilised ligand; 1 µM): 89%
CN(c1ncccc1CNc1nc(Nc2ccc3c(c2)CC(=O)N3)ncc1C(F)(F)F)S(C)(=O)=O — inhibition (enzyme activity, inhibitor; 1 µM): 13.4%
Cc1cc(NC(=O)c2cccc3cc(-c4cccc5[nH]nc(N)c45)ccc23)ccc1F — activity vs control (enzyme activity, inhibitor; 0.1 µM): 87%
CC[C@H](CO)Nc1nc(NCc2ccccc2)c2ncn(C(C)C)c2n1 — remaining signal (cell-free assay; 0.5 µM): 120%
CN(C)C1CCN(CC#Cc2nn(C3CCCC3)c3nc(NCc4ccccc4)ncc23)C1 (stereo not drawn) — inhibition (enzyme activity, inhibitor, FRET; 10 µM): 20%
FC(F)(F)Oc1cccc(-c2cnc3ccc(-c4ccncc4)nn23)c1 — activity vs control (enzyme activity, inhibitor, radiometric; 1 µM): 103%
Cc1ccc(C(=O)Nc2ccc(CN3CCN(C)CC3)c(C(F)(F)F)c2)cc1C#Cc1cnc2cccnn12 — remaining activity (enzyme activity, inhibitor; 23.5 nM): 94%
CCN(CC)CCNC(=O)c1c(C)[nH]c(/C=C2\C(=O)Nc3ccc(F)cc32)c1C — inhibition (enzyme activity, inhibitor; 10 µM): 86%
Cc1cnc(NC2CCOCC2)nc1-n1cnc(C(=O)NC(CN)c2cc(F)cc(Cl)c2)c1 (stereo not drawn) — remaining activity (enzyme activity, inhibitor, radiometric; 1 µM): 23%
Cc1ccc(Nc2nccc(N(C)c3ccc4c(C)n(C)nc4c3)n2)cc1S(N)(=O)=O — inhibition (enzyme activity, inhibitor; 0.3 µM): -14%
O=C1Nc2ccc(Cl)cc2C1=Cc1cc(Cl)c(O)c(Cl)c1 — remaining signal (cell-free assay; 0.5 µM): 91.3%
CCOCCn1cc(C(=O)Nc2ccc(-n3nc(-c4cccnc4)cc3C(F)(F)F)cn2)ccc1=O — remaining binding (cell-free assay, competition with immobilised ligand; 1 µM): 83%
Oc1cccc(-c2nc(N3CCOCC3)c3oc4ncccc4c3n2)c1 — remaining activity (enzyme activity, inhibitor; 10 µM): 92%
CN1CC(Oc2cnc(C#N)cc2-c2ccn3nc(NC(=O)C4CC4)cc3c2)C1 — inhibition (enzyme activity, inhibitor; 1 µM): 3%
CNc1cccc2cc(C(=O)Nc3ccc(C(=O)O)cc3)c(=O)[nH]c12 — inhibition (enzyme activity, inhibitor; 10 µM): 8.2%
O=C1CCc2cc(Nc3cc(OC4CCOCC4)c([N+](=O)[O-])cc3Cl)ccc2N1 — remaining binding (cell-free assay, competition with immobilised ligand; 1 µM): 100%
COc1cc2ncnc(Nc3ccc(Oc4ccccc4)cc3C)c2cc1OC — inhibition (enzyme activity, inhibitor; 1 µM): 8%
O=C(O)[C@@H]1[C@@H](Cn2nnc3ccccc3c2=O)CC[C@H]1C(=O)c1ccc(OCCC2CCOCC2)cc1 — remaining binding (cell-free assay, competition with immobilised ligand; 1 µM): 74%
CCN(CC)c1ccc(C2=NNC(=O)CC2C)cc1[N+](=O)[O-] (stereo not drawn) — remaining activity (enzyme activity, inhibitor; 10 µM): 100%
CNC(=O)c1cc(Oc2ccc(NC(=O)Nc3ccc(Cl)c(C(F)(F)F)c3)cc2)ccn1 — inhibition (enzyme activity, inhibitor; 0.3 µM): -15%
COc1cc(-c2cn(C3CCc4ccccc4N(CC(F)(F)F)C3=O)nn2)ccc1-n1ccc(C)n1 (stereo not drawn) — remaining binding (cell-free assay, competition with immobilised ligand; 1 µM): 88%
FC(F)c1nc2ccccc2n1-c1nc(N2CCOCC2)nc(N2CCOCC2)n1 — remaining activity (enzyme activity, inhibitor; 10 µM): 98%
CSc1nc(C)c(-c2ccnc(Nc3ccc(N4CCOCC4)cc3)c2)[nH]1 — inhibition (enzyme activity, inhibitor; 10 µM): 34.8%
COc1cc(Nc2cnc(C#N)c(O[C@H](C)CN(C)C)n2)ncc1-c1cnn(C)c1 — remaining activity (enzyme activity, inhibitor, radiometric; 10 µM): 22%
CC1=C(C#N)C(c2ccc3c(c2)c(NC(=O)c2ccccc2C)nn3C)C(C#N)=C(C)N1 — remaining binding (cell-free assay, competition with immobilised ligand; 1 µM): 89%
CC(C)(C)c1nc(-c2cccc(NS(=O)(=O)c3c(F)cccc3F)c2F)c(-c2ccnc(N)n2)s1 — remaining activity (enzyme activity, inhibitor, radiometric; 1 µM): 75%
COc1cc(/C=C/C(=O)CC(=O)/C=C/c2ccc(O)c(OC)c2)ccc1O — activity vs control (enzyme activity, inhibitor; 1 µM): 82%
CN(C(=O)c1ccccc1)c1cc(N(C)c2ccc3c(c2)CCc2ccc(C(=O)NCCN4CCOCC4)cc2C3=O)ccc1F — remaining binding (cell-free assay, competition with immobilised ligand; 1 µM): 100%
CNCc1ccc(-c2cc(-c3nc(-c4ccc(S(=O)(=O)C(C)C)cc4)cnc3N)on2)cc1 — inhibition (enzyme activity, inhibitor; 0.4 µM): 0%
Nc1nc(NC2CCCCC2)sc1C(=O)c1ccccc1 — remaining activity (enzyme activity, inhibitor; 10 µM): 81%
O=C(N1CCS(=O)(=O)CC1)N1C[C@H](c2ccc(OC(F)(F)F)cc2)C[C@H](c2nc(C3CC3)no2)C1 — remaining binding (cell-free assay, competition with immobilised ligand; 1 µM): 91%
CC(C)(O)[C@H]1CC[C@H](Nc2ccc3ncc(-c4cccc(C(F)(F)F)c4)n3n2)CC1 — remaining activity (enzyme activity, inhibitor; 1 µM): 99.4%
